Screens deposited in PubChem BioAssay by Sanford-Burnham Center for Chemical Genomics.
Not all results are given here.
Apaf1 activ = activators of human Apaf-1 apoptosome; activity change, negative = activation, % at 20 µM; Apaf-1 apoptosome caspase-3 activation, DEVD-Rh110 fluorescence; active compounds read low; 330,000 compounds, 0.31% hits;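 active means activity change at or below -40% at 20 µM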
Target sequence (O14727 whole entry, looked up): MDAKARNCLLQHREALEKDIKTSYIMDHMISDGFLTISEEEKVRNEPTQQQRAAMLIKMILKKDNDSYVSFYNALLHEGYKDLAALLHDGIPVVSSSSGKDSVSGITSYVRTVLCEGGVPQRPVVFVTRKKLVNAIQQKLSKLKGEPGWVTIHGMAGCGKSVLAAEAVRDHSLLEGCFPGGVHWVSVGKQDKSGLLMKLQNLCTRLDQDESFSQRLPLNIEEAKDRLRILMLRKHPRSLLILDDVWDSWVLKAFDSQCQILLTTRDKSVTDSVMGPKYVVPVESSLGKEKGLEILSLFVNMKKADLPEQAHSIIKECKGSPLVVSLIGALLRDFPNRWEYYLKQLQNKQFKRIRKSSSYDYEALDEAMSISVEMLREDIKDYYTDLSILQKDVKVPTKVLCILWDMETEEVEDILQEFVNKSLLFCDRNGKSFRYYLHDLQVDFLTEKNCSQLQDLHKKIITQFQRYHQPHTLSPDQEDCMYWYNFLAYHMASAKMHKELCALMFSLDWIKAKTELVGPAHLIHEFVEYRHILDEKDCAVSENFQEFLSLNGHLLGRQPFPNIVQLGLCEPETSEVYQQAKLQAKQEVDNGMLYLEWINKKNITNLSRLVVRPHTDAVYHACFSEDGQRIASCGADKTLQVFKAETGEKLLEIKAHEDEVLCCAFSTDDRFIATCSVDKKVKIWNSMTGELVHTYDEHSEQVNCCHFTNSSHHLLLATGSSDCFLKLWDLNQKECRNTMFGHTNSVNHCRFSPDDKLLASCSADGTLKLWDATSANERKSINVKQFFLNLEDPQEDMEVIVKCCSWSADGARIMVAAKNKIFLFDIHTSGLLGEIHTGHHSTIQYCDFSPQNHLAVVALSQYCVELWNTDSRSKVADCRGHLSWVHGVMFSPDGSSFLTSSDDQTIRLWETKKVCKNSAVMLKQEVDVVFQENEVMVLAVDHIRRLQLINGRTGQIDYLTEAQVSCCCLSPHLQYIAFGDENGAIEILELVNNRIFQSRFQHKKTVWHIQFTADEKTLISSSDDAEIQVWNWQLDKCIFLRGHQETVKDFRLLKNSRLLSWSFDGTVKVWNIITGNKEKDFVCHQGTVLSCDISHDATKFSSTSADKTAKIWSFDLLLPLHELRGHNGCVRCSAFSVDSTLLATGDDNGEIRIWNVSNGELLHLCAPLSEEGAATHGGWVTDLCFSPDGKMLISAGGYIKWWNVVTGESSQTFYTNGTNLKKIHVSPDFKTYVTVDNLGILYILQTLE
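Assay system – biochemical Apaf-1 apoptosome reconstitution · Medium – 20 mM HEPES buffer, pH 7.5, containing CHAPS and BSA · Incubation – 30 min preincubation, 50 min reaction, room temperature · Measured by – Caspase-3-released Rh110 fluorescence, 540 nm emission, 480 nm excitation · Read-out – Caspase-3 cleavage activity downstream of Apaf-1 activation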
Rh110 act interf = Rh110 signal interference in Apaf-1 activator counter-screen; AID 504616; 980 tested, under 10 active; Rh110 fluorescence interference, quenched caspase reaction, Ex480/Em540; fluorescence interference (activity change), % at 20 µM, hits read low; shares compounds with Apaf1 activ;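 active means mean activity change at or below -40% when tested at 20 µM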
Apaf-1 act conf2 = Apaf-1 (human) activation, single-dose confirmed; shares compounds with Apaf1 activ; reconstituted apoptosome caspase-3 activity, DEVD-Rh110 fluorescence; active compounds read low; activity change, negative = activation, % at 20 µM; 980 compounds, 5% hits; AID 504617;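 active means mean activity change at or below -40%, meaning activation of 40% or more, at 20 µM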
Fluor interf act = Apaf-1 activator counter-screen fluorescence artifact; shares compounds with Apaf1 activ; fluorescence interference counterscreen, Apaf-1 activator assay; EC50, µM; 55 tested, under 10 active; AID 588592; call rule not given here
Numbers without * were called inactive; nt = not tested or not shown.

SMILES	Apaf1 activ	Rh110 act interf	Apaf-1 act conf2	others
COc1ccc([C@@H]2CC=C(C(=O)O)[C@H](c3cccc(Cl)c3)N2S(=O)(=O)c2ccc(Cl)cc2)cc1	-72.8*	-2.6	18.9
N#Cc1ccsc1NC(=O)c1ccc(Cl)c([N+](=O)[O-])c1	47.9	nt	nt
COC(=O)c1c(NC(=O)c2nc3ccccc3s2)sc2c1CC(C)(C)NC2(C)C	58.2	nt	nt
COc1cccc(OCC(O)CN2CCN(c3ccccc3)CC2)c1 (stereo not given)	4.7	nt	nt
CCCCNc1c(-c2ccc(OC)c(SC(C)CC)c2)nc2cc(C)ccn12 (stereo not given)	48.9	nt	nt
COc1ccc(C(CCN2CCCCC2)c2c(OC)cc(OC)c3c(-c4ccccc4)cc(=O)oc23)cc1 (stereo not given)	54.5	nt	nt
O=C1CC(c2ccccc2)n2ncnc2N1 (stereo not given)	-347.5*	3.5	11.1
CCN1CCN(c2cc(N3CCN(C(=O)c4ccco4)CC3)c3c4c(onc24)-c2ccccc2C3=O)CC1	41.8	nt	nt
N#Cc1c(N(CCO)CCO)nc(N)c2c(N)nc3c(c12)CC(=O)N3CC1CCCO1 (stereo not given)	97.6	nt	nt
COc1ccc(C2c3sc(=O)[nH]c3SC3C(=O)N(c4ccccc4)C(=O)C32)cc1 (stereo not given)	-177.8*	3.8	9.8
COc1ccc(C(CNC(=O)c2cccn2C)N2CCOCC2)cc1 (stereo not given)	47.1	nt	nt
Nc1nc(SCC(=O)Nc2cc(-c3ccccc3)nn2-c2ccccc2)n[nH]1	-41.2*	7.5	4.7
O=C1c2c(O)ccc(O)c2C(=O)c2c(NCCNCCO)ccc(NCCNCCO)c21	78.4	nt	nt
O=C(NCCCN1CCOCC1)c1c(O)c2cc(Br)cc(Br)c2[nH]c1=O	-56.8*	-9.0	10.6
COc1ccc(OCC(NS(=O)(=O)c2ccc(-n3cnnn3)cc2)C(C)C)cc1 (stereo not given)	-424.1*	12.9	5.8
CC(=O)Nc1ccc(CN2CCc3c([nH]c4ccccc34)C2C(C)(C)C)cc1 (stereo not given)	-55.2*	8.7	14.9
CCCCN(CCCC)C(=S)N/N=C/c1c(C)[nH]n(-c2ccccc2)c1=O	57.3	nt	nt
Clc1ccc(OCCSc2nnnn2C2CCCCC2)cc1	65.2	nt	nt
COc1ccc(C(C[N+](=O)[O-])c2c(C)[nH]n(-c3ccccc3)c2=O)cc1 (stereo not given)	95.8	nt	nt
COC(=O)c1ccc(-c2ccc(C(c3c(C)[nH][nH]c3=O)c3c(C)[nH][nH]c3=O)o2)cc1	44.0	nt	nt
CN(C)CCCNC(=S)NCC(c1ccc(Cl)cc1Cl)c1c[nH]c2ccccc12 (stereo not given)	41.2	nt	nt
Oc1ccc(N=Cc2ccc(OCc3ccccc3)cc2)cc1	92.7	nt	nt
CCOC(=O)C1CCCN(C2CCN(Cc3nc(Cc4ccccc4)no3)CC2)C1 (stereo not given)	-72.0*	-0.2	11.0
O=C(OCC(=O)N1CCCCC1)c1n[nH]c(=O)c2ccccc12	-571.6*	2.4	7.3
O=S(=O)(c1ccc(Br)cc1)N1CCN(c2ccc3nnc(-c4ccccc4)n3n2)CC1	40.8	nt	nt
SMILES	Apaf1 activ	Rh110 act interf	Apaf-1 act conf2	others
Cc1ccc(-n2c(O)c(/C=N/Nc3ccc(S(=O)(=O)N4CCOCC4)cc3[N+](=O)[O-])c3ccccc3c2=O)c(C)c1	50.7	nt	nt
COC(=O)c1ccc(-c2ncc(-c3cccc4ccccc34)o2)cc1	41.8	nt	nt
CC1CCN(C2=C(NS(=O)(=O)c3ccccc3)C(=O)c3ccccc3C2=O)CC1	60.0	nt	nt
CC(CCC(C)C(C)(C)C)[C@@H]1CC[C@H]2C3C[C@H](OS(O)(=S)=S)[C@H]4C[C@H](OS(O)(=S)=S)[C@@H](OS(O)(=S)=S)C[C@]4(C)[C@H]3CC[C@]12C (stereo not given in full) (tested in a mixture with another compound)	86.8	nt	nt
COc1ccc(-n2c3nc4ccccc4nc3c3c(=N)oc(C)nc32)cc1	96.5	nt	nt
COc1ccc(S(=O)(=O)Nc2cc(SCC(=O)O)c(O)c3ccccc23)cc1	85.5	nt	nt
Cc1cc(C)c2sc(N(CCCN(C)C)C(=O)c3ccc(S(=O)(=O)N(C)C4CCCCC4)cc3)nc2c1	40.1	nt	nt
FC(F)(F)c1cc(CCN2CCNC[C@H]2Cc2cccc3ccccc23)cc(C(F)(F)F)c1	72.4	nt	nt
O=C(N/N=C1\C/C(=N\NC(=O)c2ccncc2)c2ccccc21)c1ccncc1	93.4	nt	nt
Cc1cccc(OCC(O)Cn2c(=N)n(Cc3ccccc3)c3ccccc32)c1 (stereo not given)	57.8	nt	nt
CC(C)(O)C#Cc1ccc(CN2CCC(n3nccc3NC(=O)C3CC3)CC2)cc1	-78.6*	2.1	8.0
Cc1ccccc1NC(=O)CSc1nnc(NC(=O)c2ccco2)s1	-65.8*	-3.9	4.2
CC(NCc1ccc(OCc2ccc(Cl)cc2)cc1)C(O)c1ccccc1 (stereo not given)	41.2	nt	nt
Cc1c(CCOC(=O)CC23CC4CC(CC(C4)C2)C3)sc[n+]1CC(=O)c1ccc(Br)cc1	49.3	nt	nt
CC(C)[C@H](CO)Nc1nc(Nc2ccc(Cl)c(C(=O)O)c2)c2ncn(C(C)C)c2n1	43.7	nt	nt
CCN1CCN(c2ccc(S(=O)(=O)N3CCOCC3)cc2NC(=O)CC(C)C)CC1	50.1	nt	nt
COc1nc(N/N=C/c2ccc(-c3ccccc3[N+](=O)[O-])o2)nc(N2CCOCC2)n1	54.4	nt	nt
CC(C)C(=O)Nc1ccc2nn(-c3ccc(F)cc3)nc2c1	-95.1*	16.7	14.6
Cc1cccc(/C=N/Nc2cc(N3CCOCC3)nc(N3CCOCC3)n2)c1	67.6	nt	nt
NC(=NCCCCCCN=C(N)/N=C(\N)Nc1ccc(Cl)cc1)/N=C(\N)Nc1ccc(Cl)cc1	75.7	nt	nt
CN(C)c1ccc(C(=S)N2CCCCC2)cc1	-334.6*	-3.1	2.3
N#Cc1c(N)n(-c2ccccc2N)c2nc3ccccc3nc12	69.5	nt	nt
O=C(OCC(=O)c1c[nH]c2ccccc12)c1cc(Br)ccc1O	-339.3*	8.0	9.1
CC(Cc1c[nH]c2ccccc12)C(=O)O (stereo not given)	-350.9*	8.0	-119.6*	Fluor interf act=>100
OC(COc1c(Cl)cc(Cl)cc1Cl)CN1CCCCC1 (stereo not given)	-88.1*	-0.2	14.9
SMILES	Apaf1 activ	Rh110 act interf	Apaf-1 act conf2	others
C/C=N/NC(=O)c1cc(Br)ccc1O	57.1	nt	nt
CC1=NN(c2ccccc2)C(=O)/C1=C/c1ccc(Cl)cc1	95.9	nt	nt
O=C(NCC(c1ccc(F)cc1)N1CCOCC1)c1cccnc1Sc1ccccc1 (stereo not given)	-57.4*	7.8	12.5
CN(c1ccccc1)S(=O)(=O)c1cccc(C(=O)NCc2ccccc2CN2CCCC2)c1	52.0	nt	nt
C#CCOCCOCCOCCNc1nc(N2CCN(C(=O)CCCCCCCCCCNC(=O)Cn3cc(CCCCCN)nn3)CC2)nc(N2CCN(C(=O)CCCCCCCCCCNC(=O)[C@H]([C@@H](C)CC)n3cc(CCCCN=C(N)N)nn3)CC2)n1	85.4	nt	nt
COc1ccc(-c2cc3c(nn2)-c2ccccc2C3=O)cc1	77.3	nt	nt
COc1ccc2ccccc2c1C(O)c1nccn1C (stereo not given)	40.7	nt	nt
CC(Oc1ccc(Br)cc1)C(=O)NCC(C)(C)N1CCOCC1 (stereo not given)	47.4	nt	nt
CC(=O)Nc1cccc(C(=O)NC(C)c2ccc(-n3ccnc3)cc2)c1 (stereo not given)	40.7	nt	nt
COc1ccc(-c2ccc(C(c3c(C)[nH][nH]c3=O)c3c(C)[nH][nH]c3=O)o2)c([N+](=O)[O-])c1	75.4	nt	nt
Cc1oc2c(c1C(=O)N1CCC(C)CC1)C(=O)c1ccccc1C2=O	41.5	nt	nt
CSc1ccc(CCNC(=O)c2cc(-c3ccccc3)c(N3CCOCC3)s2)cc1	-370.0*	6.8	16.6
O=C(Nc1ccccc1N1CCCC1)C1CCN(S(=O)(=O)c2cccc(C(F)(F)F)c2)CC1	41.8	nt	nt
COc1ccc2c(c1)c(/C=N/Nc1nc3ccccc3[nH]1)c(C)n2C	43.5	nt	nt
COc1ccccc1OCC(=O)NCC1CCCN(C(=O)c2ccccc2SC)C1 (stereo not given)	50.9	nt	nt
Cc1ccc(-n2c(SCC(=O)Nc3cc(C)on3)nc3c([nH]c4ccccc43)c2=O)cc1	53.6	nt	nt
